TbMetRS inhib = Trypanosoma brucei MetRS inhibition; purified T. brucei MetRS, ATP depletion, Kinase-Glo luminescence; inhibition, % at 11.9 µM; 360,000 tested, 0.4% active;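 active means inhibition above a per-plate cutoff of the control wells' mean inhibition plus 3 SD, cut at about 5.5% in these data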;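 further: 0% = DMSO wells median and 100% = median of wells with control inhibitor compound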
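Test system – parasite MetRS enzyme · Reagent – substrates ATP, L-methionine and bulk Escherichia coli tRNA · Doses – 11.9 µM compound single dose, 0.9% DMSO · Times – 15 min enzyme-compound preincubation, 2 h reaction, 10 min detection, 25 °C · Signal – Kinase-Glo luminescence, ATP depletion format · Controls – DMSO-only wells as low control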
Efflux pump inh = blocks antifungal efflux pumps in multiplex yeast assay; S. cerevisiae Candida pump triplex, Nile Red efflux; inhibition, % at 10 µM; 330,000 tested, 0.44% active;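 active means plate passing quality check with inhibition over a set limit, or well fluorescence over plate mean plus 4 SD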;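 further: Nile Red retained in pooled yeast measured as flow cytometry median fluorescence; 0% = buffer negative control and 100% = Enniatin B positive control; higher means more Nile Red kept so more efflux inhibition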
AHR act = human AHR activation | AHR-responsive luciferase reporter cells, luminescence | 320,000 tested, 2.5% active | activation, % at 5 µM; in the data active means activation above about 47%;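 further: 0% = vehicle wells and 100% = reference agonist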
Target sequence (P35869 whole entry, looked up): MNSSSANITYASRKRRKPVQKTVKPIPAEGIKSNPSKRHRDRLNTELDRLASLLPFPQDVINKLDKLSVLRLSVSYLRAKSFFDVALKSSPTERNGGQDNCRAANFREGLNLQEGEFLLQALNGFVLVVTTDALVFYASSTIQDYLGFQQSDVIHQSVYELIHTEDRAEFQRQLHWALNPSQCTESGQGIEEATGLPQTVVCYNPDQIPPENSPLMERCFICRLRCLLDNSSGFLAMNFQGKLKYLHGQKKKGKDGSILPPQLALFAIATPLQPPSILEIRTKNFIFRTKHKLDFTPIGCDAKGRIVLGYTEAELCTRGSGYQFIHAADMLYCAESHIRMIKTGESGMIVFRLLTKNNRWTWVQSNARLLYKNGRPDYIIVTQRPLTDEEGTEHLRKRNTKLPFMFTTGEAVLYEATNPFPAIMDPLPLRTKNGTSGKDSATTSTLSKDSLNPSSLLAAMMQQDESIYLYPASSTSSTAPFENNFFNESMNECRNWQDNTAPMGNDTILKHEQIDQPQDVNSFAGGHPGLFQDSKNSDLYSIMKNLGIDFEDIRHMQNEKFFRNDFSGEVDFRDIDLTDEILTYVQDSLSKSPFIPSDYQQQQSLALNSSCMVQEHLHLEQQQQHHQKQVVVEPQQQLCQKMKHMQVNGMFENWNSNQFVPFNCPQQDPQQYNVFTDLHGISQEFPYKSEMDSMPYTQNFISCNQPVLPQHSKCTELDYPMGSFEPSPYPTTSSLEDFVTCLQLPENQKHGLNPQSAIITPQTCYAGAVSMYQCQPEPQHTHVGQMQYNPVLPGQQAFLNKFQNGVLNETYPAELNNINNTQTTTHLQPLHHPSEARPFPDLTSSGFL
TAG inh = reduces triacylglycerol accumulation in H9c2 cells; Nile Red lipid (TAG) fluorescence; cells loaded with 200 µM oleic acid; inhibition, % at 12.5 µM; 230,000 tested, 0.66% active; AID 651582;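 active means pattern-corrected inhibition of lipid staining of at least 50% with the nuclear-stain viability signal not falling by more than 50%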;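 further: 0% = DMSO wells and 100% = triacsin C control wells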
SMARCA2 act = increases SMARCA2 function in MMTV reporter cells | MG213 cells, MMTV-luciferase reporter, dexamethasone, overnight | activation, % at 9.1 µM | 370,000 tested, 1% active; in the data active means activation above about 7.8%;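 further: 0% = vehicle wells and 100% = reference activator wells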
H9c2 TAG conf = confirmation of triacylglycerol accumulation inhibitors. shares compounds with TAG inh. H9c2 lipid accumulation, Nile Red fluorescence; cells loaded with 200 µM oleic acid. inhibition, % at 12.5 µM. 990 tested, 71% active. AID 651629;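 active means mean inhibition across replicates of 40% or more; inactive means mean inhibition below 40%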;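 further: plate controls were DMSO only wells for no effect and Triacsin C treated wells for full effect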
The depositor's hits bear a star. Hits are enriched below; roughly 4.1% of the tested compounds scored in any of these assays.

Results for CC(C)C[C@@H]1COc2cc(Br)ccc2S(=O)(=O)N1Cc1cn(Cc2ccc(C(F)(F)F)cc2)nn1 ?
SMARCA2 act: 3

Results for COCCCNC(=O)CSC1=Nc2ccccc2C2=NC(c3ccccc3)C(=O)N12 (stereo not drawn) ?
TbMetRS inhib: -1; Efflux pump inh: 0; AHR act: 7; SMARCA2 act: -1

What do the screens show for `Cc1cccn2c(=O)c3cc(C(=O)NC4CCCC4)c(=N)n(C4CCCC4)c3nc12`?
TbMetRS inhib: 0; Efflux pump inh: 0; AHR act: 54*; TAG inh: 51*; SMARCA2 act: 1; H9c2 TAG conf: 44*

How did COc1ccc(Cn2ccc3ccc(-c4ccc5ccn(C(=O)c6ccccc6OC)c5c4)cc32)cc1 do in these assays?
SMARCA2 act: -1

Results for COc1cc(C=Nn2c(-c3cc(C)[nH]n3)n[nH]c2=S)cc(Br)c1O ?
SMARCA2 act: -4

What do the screens show for `C[C@@H]1ON(C)[C@H]2C[C@H]3c4[nH]c5c(-c6cccc(Cl)c6)cccc5c4CCN3C(=O)[C@@H]12`?
SMARCA2 act: -5

What do the screens show for `COC(=O)[C@]12C[C@H](CC(=O)N3CCCC3)C(=O)N(CCc3ccc(OC)c(OC)c3)C1=C[C@H](C(C)C)O[C@@H]2C1CC1`?
SMARCA2 act: -1

Results for Cc1ccccc1N(C)C(=O)CN1CCN(c2nc(-c3ccccc3)cs2)CC1 ?
SMARCA2 act: -4

How did COc1ccc(CCNc2nnc(Sc3nnnn3-c3ccccc3)s2)cc1OC do in these assays?
TbMetRS inhib: 0; Efflux pump inh: 0; AHR act: 8; TAG inh: 97*; SMARCA2 act: -2; H9c2 TAG conf: 76*

What do the screens show for `Cc1cc(C)c(NC(=O)CSc2nc3ncc(Br)cc3[nH]2)c(C)c1`?
TbMetRS inhib: 1; Efflux pump inh: 0; AHR act: 12; SMARCA2 act: -4

What do the screens show for `COc1ccccc1N1CCN(CC(=O)Nc2cc(C)nn2-c2nc(C)cc(C)n2)CC1`?
TbMetRS inhib: 0; TAG inh: 55*; SMARCA2 act: -2; H9c2 TAG conf: 56*

What do the screens show for `O=C(CSc1cccc2cccnc12)Nc1cc(C(=O)O)cc(C(=O)O)c1`?
TbMetRS inhib: -1; Efflux pump inh: 0; AHR act: 3; TAG inh: 52*; SMARCA2 act: -3; H9c2 TAG conf: 19

Results for CCCC(=O)Nc1ccc2nc(SCC(=O)Nc3ccc(N4CCOCC4)c(Cl)c3)sc2c1 ?
TbMetRS inhib: -1; Efflux pump inh: 0; AHR act: 3; TAG inh: 51*; SMARCA2 act: 0; H9c2 TAG conf: 34

How did Cc1ccc(Cc2nnc(SCC(=O)Nc3ccccc3)n(N)c2=O)cc1 do in these assays?
TbMetRS inhib: 0; Efflux pump inh: 0; AHR act: 4; TAG inh: 52*; SMARCA2 act: -2; H9c2 TAG conf: 62*

Results for COC(=O)C1=C(C)N(Cc2ccccc2)C(=NCc2ccccc2)N[C@H]1c1ccccc1 ?
TbMetRS inhib: 0; Efflux pump inh: 0; AHR act: -2; TAG inh: 105*; SMARCA2 act: 0; H9c2 TAG conf: 53*

How did CNC(=O)c1ccc(-c2sc3nc(N4CCOCC4)c4c(c3c2N)CC(C)(C)OC4)o1 do in these assays?
TbMetRS inhib: 0; Efflux pump inh: 0; AHR act: 4; TAG inh: 52*; SMARCA2 act: -5; H9c2 TAG conf: 67*

How did COc1cc(/C=N/NC(=O)CSc2cc(C)c(Br)cc2C)ccc1O do in these assays?
TbMetRS inhib: 0; Efflux pump inh: 0; AHR act: 6; TAG inh: -17; SMARCA2 act: -3

Results for Cc1ccc(Cn2c(C(C)Nc3nc(-c4ccc(Cl)c([N+](=O)[O-])c4)cs3)nc3cc(C(F)(F)F)ccc32)cc1 (stereo not drawn) ?
TbMetRS inhib: 0; Efflux pump inh: 0; AHR act: 11; TAG inh: 70*; SMARCA2 act: -1; H9c2 TAG conf: 71*

What do the screens show for `C=CCn1cccc(C(=O)Nc2ccc(OCC)cc2)c1=O`?
TbMetRS inhib: 0; Efflux pump inh: 0; AHR act: 5; TAG inh: -3; SMARCA2 act: 1

Results for Oc1c(N=NC(=S)Nc2ccccc2F)c2ccccc2n1Cc1ccccc1 ?
TbMetRS inhib: -1; Efflux pump inh: 0; AHR act: 13; TAG inh: 11; SMARCA2 act: -1

What do the screens show for `O=C(Nc1sc2c(c1-c1nc3ccccc3[nH]1)CCCC2)C1CCCC1`?
TbMetRS inhib: 0; Efflux pump inh: 0; AHR act: 21; TAG inh: 58*; SMARCA2 act: -2; H9c2 TAG conf: 60*

What do the screens show for `CCOc1ccc(NC(=O)Cn2nnc(-c3ccccc3NC(=O)C3CC3)n2)cc1`?
TbMetRS inhib: 0; Efflux pump inh: 0; AHR act: 2; TAG inh: 72*; SMARCA2 act: 0; H9c2 TAG conf: 40

What do the screens show for `Cc1ccc2cc3cc(C(=O)NCCCN4CCCCCC4)oc3nc2c1`?
TbMetRS inhib: 0; Efflux pump inh: 0; AHR act: 12; TAG inh: 51*; SMARCA2 act: 3; H9c2 TAG conf: 29

Results for Nc1ncnc2c1ncn2C1C=C(CO)C(O)C1O (stereo not drawn) ?
TbMetRS inhib: 0; TAG inh: 75*; H9c2 TAG conf: 76*

How did Cc1cnc(NC(=O)c2ccc(-c3ccc([N+](=O)[O-])cc3)o2)s1 do in these assays?
TbMetRS inhib: 0; Efflux pump inh: 0; AHR act: 14; TAG inh: 11; SMARCA2 act: 0

What do the screens show for `CCn1ncc(C(=O)Nc2ccccc2C)c1C`?
TbMetRS inhib: 0; Efflux pump inh: 0; AHR act: -2; SMARCA2 act: -1

How did O=C(NC1CCCCC1)C(c1ccccc1)N(Cc1ccc2c(c1)OCO2)C(=O)c1cnsn1 (stereo not drawn) do in these assays?
TbMetRS inhib: 0; Efflux pump inh: 0; AHR act: 1; TAG inh: 59*; SMARCA2 act: -5; H9c2 TAG conf: 41*

Results for CN(c1ccc(NC(=O)CCc2cn(Cc3ccc(Br)cc3)c3ccccc23)cc1)c1ccccn1 ?
SMARCA2 act: -3

How did COc1ccc(C)cc1NC(=O)C(OC(=O)c1cnccn1)c1ccccc1 (stereo not drawn) do in these assays?
TbMetRS inhib: 0; Efflux pump inh: 0; AHR act: 32; TAG inh: -7; SMARCA2 act: -1

What do the screens show for `O=C(CSc1nc2ccc(Nc3nc(N4CCOCC4)nc(N4CCOCC4)n3)cc2s1)Nc1ccccc1Cl`?
TbMetRS inhib: 0; Efflux pump inh: 0; TAG inh: 62*; SMARCA2 act: 2; H9c2 TAG conf: 67*

How did COC(=O)c1ccc2nc(-c3ccco3)c(Cc3ccccc3OC)n2c1 do in these assays?
SMARCA2 act: -2
